Reference: ChEMBL document CHEMBL3525900, “Pharmacokinetics, distribution, and metabolism of [14C]sunitinib in rats, monkeys, and humans” (Drug Metab Dispos, 2012)

Legend:
[1] = test system: Rattus norvegicus; assay: Cmax as total radioactivity in male Sprague-Dawley rat plasma at 15 mg/kg, po administered as single dose by LC/MS/MS analysis; format: ADME, organism-based; design: dose 15 mg/kg, dosed compound name [14C]Sunitinib, route oral; conditions: in vivo
Procedure, shortened: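 Single dose of [14C]sunitinib L-malate as free base, 50 µCi/kg. IV dose was 5 mg/kg by tail vein in 5 females. Oral dose was 15 mg/kg by gavage in 3 females and 3 males. Total radioactivity was by scintillation counting. […] Cmax was read from raw data, t½ by log-linear regression, AUC by linear trapezoidal rule.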

[2] = test system: Ovary; assay: Drug concentration in female albino rat ovary assessed as radioactivity per gram of tissue at 20 mg/kg administered as single dose via gastric gavage measured after 3 hrs by autoradiographic analysis; format: ADME, organism-based, Female gonad; design: dose 20 mg/kg, dosed compound name [14C]Sunitinib; conditions: in vivo, po
Procedure, shortened: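 Sprague Dawley (albino) and Lister Hooded (pigmented) rats, ca 7-8 weeks old, 179-310 g, acclimated 7 days. Single gavage dose of [14C]sunitinib L-malate (15 mg freebase/kg, 100 µCi/kg). One male and one female killed by CO2 per time point: albino at 3, 6, 24, 72, 168 h; pigmented at 24, 72, 168, 336 h. Carcasses frozen in solid CO2/hexane, 30 µm sagittal sections freeze-dried. Tissue radioactivity read by quantitative whole-body autoradiography against regression of standards, mean background subtracted.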

[3] = Drug concentration in male albino rat uveal tract assessed as radioactivity per gram of tissue at 20 mg/kg administered as single dose via gastric gavage measured after 3 hrs by autoradiographic analysis; format: ADME, organism-based; design: dose 20 mg/kg, dosed compound name [14C]Sunitinib; conditions: in vivo, po
[4] = test system: Blood; assay: Drug concentration in male albino rat blood assessed as radioactivity per gram of tissue at 20 mg/kg administered as single dose via gastric gavage measured after 6 hrs by autoradiographic analysis; format: ADME, organism-based; design: dose 20 mg/kg, dosed compound name [14C]Sunitinib; conditions: in vivo, po
[5] = test system: Zone of skin; assay: Drug concentration in male albino rat abdomen skin assessed as radioactivity per gram of tissue at 20 mg/kg administered as single dose via gastric gavage measured after 3 hrs by autoradiographic analysis; format: ADME, organism-based; design: dose 20 mg/kg, dosed compound name [14C]Sunitinib; conditions: in vivo, po
[6] = test system: Large intestine; assay: Drug concentration in male Lister Hooded pigmented rat large intestine assessed as radioactivity per gram of tissue at 20 mg/kg administered as single dose via gastric gavage measured after 168 hrs by autoradiographic analysis; format: ADME, organism-based; design: dose 20 mg/kg, dosed compound name [14C]Sunitinib; conditions: in vivo, po
[7] = Drug concentration in female albino rat uveal tract assessed as radioactivity per gram of tissue at 20 mg/kg administered as single dose via gastric gavage measured after 3 hrs by autoradiographic analysis; format: ADME, organism-based; design: dose 20 mg/kg, dosed compound name [14C]Sunitinib; conditions: in vivo, po
[8] = test system: Adrenal; assay: Drug concentration in male Lister Hooded pigmented rat adrenal assessed as radioactivity per gram of tissue at 20 mg/kg administered as single dose via gastric gavage measured after 336 hrs by autoradiographic analysis; format: ADME, organism-based; design: dose 20 mg/kg, dosed compound name [14C]Sunitinib; conditions: in vivo, po
[9] = test system: Stomach; assay: Drug concentration in female albino rat stomach assessed as radioactivity per gram of tissue at 20 mg/kg administered as single dose via gastric gavage measured after 72 hrs by autoradiographic analysis; format: ADME, organism-based; design: dose 20 mg/kg, dosed compound name [14C]Sunitinib; conditions: in vivo, po
[10] = test system: Kidney; assay: Drug concentration in female albino rat kidney assessed as radioactivity per gram of tissue at 20 mg/kg administered as single dose via gastric gavage measured after 168 hrs by autoradiographic analysis; format: ADME, organism-based; design: dose 20 mg/kg, dosed compound name [14C]Sunitinib; conditions: in vivo, po
Procedure, shortened: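 Sprague Dawley albino rats, ca 7-8 weeks old, dosed once by gastric gavage with [14C]sunitinib L-malate (15 mg freebase/kg, 100 µCi/kg). One male and one female killed by CO2 at 3, 6, 24, 72 and 168 h. Carcasses frozen in solid CO2/hexane, embedded and cut into 30 µm sagittal sections, then freeze-dried. Radioactivity quantified by whole-body autoradiography against standards by regression, background subtracted.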

[11] = test system: Adrenal; assay: Drug concentration in female Lister Hooded pigmented rat adrenal assessed as radioactivity per gram of tissue at 20 mg/kg administered as single dose via gastric gavage measured after 24 hrs by autoradiographic analysis; format: ADME, organism-based; design: dose 20 mg/kg, dosed compound name [14C]Sunitinib; conditions: in vivo, po
Procedure, shortened: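 Pigmented Lister Hooded rats, 7-8 weeks old, received [14C]sunitinib L-malate by gavage at 20 mg/kg (15 mg freebase/kg, 100 µCi/kg). One rat per sex was killed by CO2 at each of 24, 72, 168 and 336 h. Carcasses were frozen in solid CO2/hexane and cut into 30 µm sagittal sections, then freeze-dried. Tissue radioactivity was quantified by whole-body autoradiography calibrated against standards by regression (LOQ 0.04–0.06 µg eq/g).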

[12] = test system: Adrenal; assay: Drug concentration in female albino rat adrenal assessed as radioactivity per gram of tissue at 20 mg/kg administered as single dose via gastric gavage measured after 24 hrs by autoradiographic analysis; format: ADME, organism-based; design: dose 20 mg/kg, dosed compound name [14C]Sunitinib; conditions: in vivo, po
Procedure, shortened: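 Sprague Dawley (albino) rats, ca 7-8 weeks old, received a single gastric-gavage dose of [14C]sunitinib L-malate at 20 mg/kg (15 mg freebase/kg, 100 µCi/kg). One animal per sex killed by CO2 at 3, 6, 24, 72 and 168 h, then frozen in CO2/hexane. 30 µm sagittal sections were cut and freeze-dried. Radioactivity per gram quantified by whole-body autoradiography using regression against standards. LOQ 0.04–0.06 µg freebase equiv/g.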

[13] = Drug concentration in female Lister Hooded pigmented rat pituitary gland assessed as radioactivity per gram of tissue at 20 mg/kg administered as single dose via gastric gavage measured after 24 hrs by autoradiographic analysis; format: ADME, organism-based; design: dose 20 mg/kg, dosed compound name [14C]Sunitinib; conditions: in vivo, po
Procedure, shortened: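 Lister Hooded (pigmented) rats, ca 7-8 weeks old, acclimated 7 days, given [14C]sunitinib L-malate by gastric gavage at 20 mg/kg (15 mg freebase/kg, 100 µCi/kg). One male and one female killed by CO2 at 24, 72, 168 and 336 h. Carcasses frozen in solid CO2/hexane and embedded in frozen cellulose. 30 µm sagittal cryosections were freeze-dried. Tissue radioactivity measured by quantitative whole-body autoradiography against calibration standards, with background subtracted.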

Q: For CCN(CC)CCNC(=O)c1c(C)[nH]c(/[14CH]=C2\C(=O)Nc3ccc(F)cc32)c1C.O=C(O)C[C@H](O)C(=O)O, which Cmax [1] is on record?
A: 5220 ngequiv/ml

Q: And the Radiolabel recovery [2]?
A: 10.92 ugequiv

Q: And the Radiolabel recovery [3]?
A: 2.63 ugequiv

Q: And the Radiolabel recovery [4]?
A: 0.84 ugequiv

Q: And the Radiolabel recovery [5]?
A: 2.81 ugequiv

Q: And the Radiolabel recovery [6]?
A: 0.06 ugequiv

Q: What about the Radiolabel recovery [7] of the same compound?
A: 5.07 ugequiv

Q: And the Radiolabel recovery [8]?
A: 0.16 ugequiv

Q: What about the Radiolabel recovery [9] of the same compound?
A: 0.15 ugequiv

Q: And the Radiolabel recovery [10]?
A: 0.09 ugequiv

Q: What about the Radiolabel recovery [11] of the same compound?
A: 3.59 ugequiv

Q: And the Radiolabel recovery [12]?
A: 7.65 ugequiv

Q: And the Radiolabel recovery [13]?
A: 2.87 ugequiv
